# From PubChem BioAssay
# Gli-Sufu block = Gli-Sufu pathway antagonists, primary screen, luciferase luminescence, Sufu-KO-LIGHT cells, uHTS | AID 588413, 2011 | Sufu-KO-LIGHT fibroblasts, Gli luciferase reporter luminescence | 0.74% of 340,000 active | inhibition, % at 5 µM;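 active means inhibition above about 55%, limit read from the data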
# GalR3 antag = GalR3 antagonists in HEK293 cells, primary screen, cell-based, fluorescence readout; Galanin receptor type 3 (Homo sapiens), O60755; 0.44% of 360,000 active; inhibition, % at 3 µM; HEK293 GalR3-CNG cAMP membrane potential fluorescence; galR3 body fused to GalR1 C-terminus;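 active means inhibition above the screen-wide average plus 3 SD, cut at about 13% in these data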;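 further: forskolin and galanin both at EC90 stimulate the cells; cAMP rise reported by CNG channel membrane potential dye signal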
# Target sequence (O60755 1-299 limits assumed): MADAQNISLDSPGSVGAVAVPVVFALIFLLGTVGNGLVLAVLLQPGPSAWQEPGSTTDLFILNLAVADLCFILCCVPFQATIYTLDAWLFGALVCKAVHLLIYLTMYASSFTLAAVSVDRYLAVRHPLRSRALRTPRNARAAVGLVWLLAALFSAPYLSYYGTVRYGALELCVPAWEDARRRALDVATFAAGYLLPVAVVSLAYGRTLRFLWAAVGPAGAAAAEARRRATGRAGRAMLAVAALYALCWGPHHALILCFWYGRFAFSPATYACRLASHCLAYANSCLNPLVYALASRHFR
# 697 NFkB inh = inhibitors of PMA/ionomycin-induced NF-kB reporter, 697 cells, primary screen, B-cell NF-kB inhibitor project, cell-based, luminescence, uHTS; AID 435022, 2010; 697 B-cell NF-kB luciferase reporter, 16 h; inhibition, % at 4 µM; 0.33% of 330,000 active; in the data active means inhibition above about 35%
# NR2E3 ag-1 = inhibitors of NR2E3-RetCOR corepressor binding, primary screen, NR2E3 agonist project, biochemical, TR-FRET, GST-NR2E3, biotin-RetCOR. 1536-well. 0.12% of 320,000 active. AID 2300, 2010. inhibition of corepressor binding, % at 4.78 µM. Photoreceptor-specific nuclear receptor (Homo sapiens), Q9Y5X4;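 active means percent inhibition above the cutoff of mean plus 3 SD of all tested compounds, set per screening campaign, cut at about 20% in these data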
# Target sequence (Q9Y5X4 whole entry, looked up): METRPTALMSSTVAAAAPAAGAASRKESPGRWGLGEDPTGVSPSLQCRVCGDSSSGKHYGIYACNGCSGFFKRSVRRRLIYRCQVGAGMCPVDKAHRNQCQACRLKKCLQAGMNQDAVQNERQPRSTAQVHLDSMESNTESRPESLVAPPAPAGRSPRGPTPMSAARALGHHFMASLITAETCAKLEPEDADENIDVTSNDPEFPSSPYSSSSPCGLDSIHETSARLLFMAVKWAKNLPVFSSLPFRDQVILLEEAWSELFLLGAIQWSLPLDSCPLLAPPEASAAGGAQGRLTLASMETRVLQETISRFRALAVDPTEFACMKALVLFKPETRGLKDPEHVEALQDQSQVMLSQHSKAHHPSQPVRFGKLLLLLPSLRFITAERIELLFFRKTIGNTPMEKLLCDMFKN
#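 system = GST-tagged NR2E3 plus biotinylated RetCOR corepressor | input = 1.35 nM GST-NR2E3 | also added = 7 nM biotin-RetCOR | schedule = 5 h incubation at 4 °C | measured by = TR-FRET with europium anti-GST and streptavidin-D2, 340 nm excitation | read-out = percent loss of FRET ratio relative to control wells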
# Jurkat NFkB inh = inhibitors of induced NF-kB luciferase reporter, primary screen, TCR NF-kB activation inhibitor project, cell-based, luminescence, uHTS; 0.53% of 330,000 active; Jurkat, PMA/ionomycin-induced NF-kB luciferase reporter; AID 435003, 2010; inhibition, % at 4 µM; in the data active means inhibition above about 50%
# NR2E3 ag-2 = NR2E3 agonists in two-hybrid cells, primary screen, cell-based, luminescence, CHO-S, Gal4-NCOR/VP16-NR2E3; Photoreceptor-specific nuclear receptor (Homo sapiens), Q9Y5X4; inhibition of corepressor binding, % at 3.98 µM; 0.35% of 360,000 active; luciferase;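 active means inhibition above the mean of all tested compounds plus 3 SD, cut at about 70% in these data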;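 further: higher means lower luciferase signal from less NR2E3 corepressor binding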
# Jurkat NFkB conf = PMA/ionomycin-induced NF-kB reporter inhibitors, Jurkat retest, confirmation, T-cell NF-kB inhibitor project, cell-based, luminescence, single concentration | inhibition, % at 4 µM | shares compounds with Jurkat NFkB inh | Jurkat NF-kB luciferase, 16 h | 27% of 2,700 active | AID 435020, 2010;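 active means inhibition reaching about 45% at 4 µM in either replicate, limit read from the data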
# 697 NFkB conf = PMA/ionomycin-induced NF-kB reporter inhibitors, 697 retest, confirmation, B-cell NF-kB inhibitor project, cell-based, luminescence, single concentration; shares compounds with 697 NFkB inh; 697 B-cell NF-kB luciferase, 16 h; inhibition, % at 4 µM; 35% of 2,000 active; AID 449746, 2010; in the data active means inhibition mostly above about 28%, no sharp cut-off; inactive means mostly below about 22%
# Gli antag conf = Gli-SUFU pathway antagonists, confirmation, single concentration, luciferase luminescence, Sufu-KO-LIGHT cells; shares compounds with Gli-Sufu block; Gli luciferase reporter; inhibition, % at 5 µM; 40% of 2,500 active; AID 602428, 2012;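 active means mean inhibition at 5 µM reaching about 45%, limit read from the data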
# Gli cytotox = cytotoxicity in Sufu-KO-LIGHT cells, confirmation, cytotoxicity control for Gli-SUFU antagonist project, cell-based, ATP luminescence, single concentration; shares compounds with Gli-Sufu block; cytotoxicity, % at 5 µM; 32% of 2,500 active; AID 651994, 2013;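 active means mean cytotoxicity at 5 µM above about 25%, limit read from the data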;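 further: cells exposed to compound overnight for roughly 16 to 18 hours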
# Wnt3a counter = Wnt3a reporter signal inhibition, confirmation, counter-screen for Gli-SUFU antagonist project, Wnt-LIGHT cells, luminescence, single concentration. shares compounds with Gli-Sufu block. Wnt3a-driven luciferase reporter. inhibition, % at 6.25 µM. 20% of 2,500 active;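 active means mean inhibition above about 25%, limit read from the data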
# NR2E3 ag conf = NR2E3 agonist confirmation in cells, cell-based, luminescence, CHO-S two-hybrid. shares compounds with NR2E3 ag-2. CHO-S mammalian two-hybrid NR2E3-NCOR, luciferase luminescence. inhibition, % at 3.98 µM. 51% of 2,300 active. AID 624378, 2012;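 active means average inhibition above a cutoff equal to the mean inhibition of all tested compounds plus one SD, cut at about 70% in these data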
# GAL4-VP16 luc = GAL4-VP16 reporter modulators, confirmation, counter-screen for NR2E3 agonist project, cell-based, luminescence, CHO-S, high throughput. shares compounds with NR2E3 ag-2. CHO-S GAL4-VP16 luciferase reporter. inhibition, % at 3.98 µM. 29% of 2,300 active;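 active means mean inhibition above a cutoff equal to the average over all tested compounds plus one standard deviation, cut at about 70% in these data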;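 further: luciferase from a UAS reporter driven by GAL4-VP16 transactivation; higher means less reporter light so more repression of VP16 activity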
# A number is an active result; - = inactive; . = no result given. Compounds with a hit are over-represented: about 1.8% of the library has one in this group of screens.
SMILES,Gli-Sufu block,GalR3 antag,697 NFkB inh,NR2E3 ag-1,Jurkat NFkB inh,NR2E3 ag-2,Jurkat NFkB conf,Gli antag conf,Gli cytotox,Wnt3a counter,others
O=C(O)CSCC(=O)Nc1ccc(C2CCCCC2)cc1,-,-,90.2,-,63.2,71.9,77.6,.,.,.,697 NFkB conf=83.2;NR2E3 ag conf=-;GAL4-VP16 luc=-
COc1ccc(CN2CCC(C(=O)Nc3ccc(Oc4cccnc4)cc3)CC2)c(C)c1C,59.6,-,-,-,54.2,-,-,-,-,-,
COc1ccc2nc(NC(=O)c3ccoc3C)sc2c1,-,-,-,-,-,-,-,.,.,.,697 NFkB conf=-
Cc1cc(C(C)(C)C)cc(C)c1C[n+]1ccc2ccccc2c1,79.1,-,-,-,77.1,-,50.7,88.2,-,45.8,
CC1CCCC(=C\c2ccccc2)/C1=N/O (configuration not stated),-,-,-,-,-,-,.,.,.,.,
CCN(CC)CCCNc1cc2n(c(=O)n1)CCc1cc(OC)c(OC)cc1-2,-,-,-,-,-,-,.,.,.,.,
CC1=CCC(C(=O)O)C(C(=O)Nc2ccc(-c3nc4ccc(C)cc4s3)cc2)C1 (configuration not stated),-,-,-,-,-,-,.,.,.,.,NR2E3 ag conf=-;GAL4-VP16 luc=-
CC1CCCN(c2ncnc3c2cnn3-c2ccc(Cl)cc2)C1 (configuration not stated),81.4,-,-,-,59.8,91.9,86.8,91.8,66.7,105.7,NR2E3 ag conf=82.8;GAL4-VP16 luc=-
c1ccc2sc(NN=C3CCCCCC3)nc2c1,-,-,-,-,-,-,-,.,.,.,697 NFkB conf=-
CCC1Sc2ccc(S(=O)(=O)CCC(=O)Nc3ccccc3Cl)cc2NC1=O (configuration not stated),-,-,-,-,-,-,.,-,-,-,
Cc1ccc(/C=N/Nc2nc3ccccc3s2)o1,-,-,-,-,-,-,-,.,.,.,697 NFkB conf=-
CCCCCCCCNc1ncnc2ccccc12,81.6,.,107.0,-,71.1,91.6,68.1,.,.,.,697 NFkB conf=100.5;NR2E3 ag conf=98.8;GAL4-VP16 luc=91.6
CCOC(=O)c1cc([N+](=O)[O-])sc1NC(=O)c1ccc(S(=O)(=O)N2CC3(C)CC2CC(C)(C)C3)cc1 (configuration not stated),71.0,-,-,-,57.1,-,-,82.0,26.8,50.3,
N#Cc1ccccc1N/C=C/C(=O)c1ccc(Cl)cc1,-,-,-,-,-,-,.,.,.,.,697 NFkB conf=-
CC(=O)NC(c1ccc(C(C)C)cc1)c1ccc2cccnc2c1O (configuration not stated),90.0,-,-,-,51.4,-,73.5,83.0,50.0,73.5,
Cc1cc(NC2CCCC2)n2ncc(-c3ccccc3)c2n1,-,-,-,-,-,-,.,.,.,.,697 NFkB conf=-;NR2E3 ag conf=-;GAL4-VP16 luc=-
Oc1ccccc1C=NNC(=S)NC1CC2C=CC1C2 (configuration not stated),.,-,.,.,.,-,.,.,.,.,NR2E3 ag conf=-;GAL4-VP16 luc=-
COC(=O)C1=C(CN2CCCc3ccccc32)NC(=O)NC1c1ccc(F)cc1 (configuration not stated),82.2,-,-,-,54.4,83.6,78.8,-,-,72.0,NR2E3 ag conf=-;GAL4-VP16 luc=-
CCCCCCCCCn1c2c(c(=N)c3c1CCC3)CCC2,93.9,.,93.5,-,90.9,101.3,73.5,.,.,.,697 NFkB conf=-;NR2E3 ag conf=98.8;GAL4-VP16 luc=91.7
O=c1[nH]c(/C=C2\C=Nc3ccccc32)c(O)n1Cc1ccccc1F,56.2,-,-,-,84.0,-,-,65.3,26.7,-,
Cc1c(C(=O)Nc2ccc3c(c2)OCCO3)sc2nc(-c3ccccc3)cn12,-,-,-,-,-,-,.,.,.,.,NR2E3 ag conf=-;GAL4-VP16 luc=-
COc1ccccc1NS(=O)(=O)c1ccc(NN=C2CCCC2)c([N+](=O)[O-])c1,-,-,-,-,-,-,.,.,.,.,NR2E3 ag conf=-;GAL4-VP16 luc=-
Cc1ccc(Nc2nc(-c3ccccc3)cs2)nc1,-,-,-,.,-,-,-,.,.,.,697 NFkB conf=-
COc1ccc(CNC(=O)c2c(C)oc3c2C(=O)c2ccccc2C3=O)cc1,63.8,-,-,-,59.8,-,58.6,.,.,.,NR2E3 ag conf=98.5;GAL4-VP16 luc=-
CCCCCOC(=O)c1[nH]c2c(c1C)C(=O)CC(c1ccco1)C2 (configuration not stated),69.0,.,-,-,66.7,-,49.0,.,.,.,697 NFkB conf=-;NR2E3 ag conf=-;GAL4-VP16 luc=-
CC(OC(=O)c1cccc(-n2cnnn2)c1)C(=O)Nc1ccc(F)cc1 (configuration not stated),-,-,-,-,-,-,.,-,-,-,
COc1ccc(/C=C/C(=O)c2cc(F)ccc2OC(=O)c2ccccc2)cc1OC,-,-,-,-,58.4,-,61.0,60.4,49.5,-,
CNC(=O)c1ccc(-c2cc3onc(-c4ccccc4)c3c(=O)n2C)cc1,-,-,-,.,-,-,.,.,.,.,
N#Cc1ccc(-c2cccs2)nc1SCc1cccnc1,60.4,-,-,-,65.6,-,-,-,55.4,-,
